PubChem BioAssay
Results filed as inconclusive are left out. Active and inactive are the calls of the source.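 Rule for the calls, unless noted: active = viability increase at or above a cutoff of the median across tested compounds plus 3 SD (cut at about 8.5% in these data, passing the limit was not always enough); inconclusive = some gains above the cutoff, reason not given; inactive = the rest.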

Experiments:
[1] = OD615 S. cerevisiae growth inhibition, permissive medium, pilot counter-assay, permissive growth control for S. cerevisiae lifespan shortening project (AID 705;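 active = growth inhibition above 25% in both replicates, a cutoff set 3 SD above the mean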); details: OD615, 24 h, at 10 µM, hits give high values
Outline: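 System – S. cerevisiae with engineered DeaD lifespan system · Buffer or medium – SC raffinose/galactose permissive medium · Schedule – cells pre-grown 4 h, then 24 h compound exposure, 30 °C humidified · Technique – culture turbidity as optical density at 615 nm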

[2] = Restrictive medium S. cerevisiae growth inhibition, OD615, pilot screen of yeast lifespan reduction project, restrictive growth control (AID 706;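 active = growth inhibition above a set limit, 3 SD over mean compound inhibition, in both replicates, cut at about 43% in these data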;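 note: modified DeaD lifespan yeast strain shifted to restrictive glucose medium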); details: OD615, 48 h, at 10 µM, hits give high values
Outline: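 Material: engineered S. cerevisiae DeaD strain / Medium: glucose-based CSMM-D restrictive medium / Compound: single dose of 10 µM compound final, 0.25% DMSO / Timing: 4 h pre-incubation, 48 h exposure at 30 °C / Technique: OD615 absorbance reading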

[3] = viability gain of MRP-1-high H69AR cells under doxorubicin, pilot screen, MRP-1 activator project, CellTiter-Glo, duplicate (AID 807); details: H69AR viability with doxorubicin, CellTiter-Glo luminescence; at 10 µM; hits give high values;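 note: compound pretreatment 18-22 h then 72 h combined with doxorubicin; 0% = doxorubicin alone and 100% = vehicle without doxorubicin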
[4] = growth suppression of beta-catenin knockout HCT116, pilot screen, human colon tumor cells (AID 823;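 active = cell viability at or below a set limit in both duplicate runs, the limit being the all-compound median minus 4 SD, cut at about 23% in these data, passing the limit was not always enough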;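 note: 0% = wells killed by 20 µM Hyamine and 100% = untreated DMSO cell wells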); details: CellTiter-Glo, 60 h, at 10 µM, hits give low values
[5] = growth suppression of PTEN-deleted HCT116, pilot screen, cell-based, HCT116 clonal line, CellTiter-Glo (AID 824;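 active = viability at or below 27.92% in each of two runs, the all-compound median minus 4 SD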;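 note: 0% = 20 µM Hyamine control and 100% = vehicle cell control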); details: 60 h, at 10 µM, hits give low values
[6] = inhibitors of the yeast RAM network, pilot screen, dse1pr::URA3 reporter, 5-FOA selection (AID 869;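 active = inhibition over a set limit, the all-compound mean plus 3 SD, in both replicate runs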;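 note: 0% = DMSO wells with no growth and 100% = 10 µM 1-NA-PP1 with full growth; RAM network block rescues cells from 5-FOA so hits raise OD615 growth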); details: S. cerevisiae dse1pr::URA3 5-FOA growth, OD615, 2 d; at 10 µM; hits give high values; strain carries analog-sensitive mutant Cbk1 kinase
[7] = RAM signaling pathway blockade in yeast – S. cerevisiae, Pdr1DBD-CYC8 efflux-inhibited sensitized strain, primary screen (AID 1298;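 active = RAM network inhibition above 8.4% in each of two replicates, 3 SD over the compound average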;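 note: 0% = DMSO untreated cells without growth and 100% = 10 µM 1-NA-PP1 full growth; higher means more yeast growth rescued from 5-FOA killing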); details: S. cerevisiae cbk1-as DSE1-URA3 strain, 5-FOA growth OD615, 2 d; at 50 µM; hits give high values

CCCSC1=N/C(=C\c2ccsc2)C(=O)S1
inactive: growth inhibition [1] -10.5% | growth inhibition [2] -3.12% | viability increase [3] -0.76% | viability [4] 95.1% | viability [5] 99.2% | inhibition [6] 0.72% | RAM network inhibition [7] 9.91%

COCC(=O)NCCc1nc2ccccc2[nH]1
inactive: growth inhibition [1] -0.385% | growth inhibition [2] 1.45% | viability increase [3] -2.27% | viability [4] 98.7% | viability [5] 99.1% | inhibition [6] -0.325% | RAM network inhibition [7] 0.89%

O=C(CSc1nnc(-c2ccccc2)o1)Nc1ccccc1F
inactive: growth inhibition [1] -5.54% | growth inhibition [2] -2.1% | viability increase [3] -3.62% | viability [4] 37.7% | viability [5] 38% | inhibition [6] 2.13% | RAM network inhibition [7] 8.53%

CCc1cc(C(=O)COc2ccccc2F)c(O)cc1O
inactive: growth inhibition [1] -11.9% | growth inhibition [2] 11.9% | viability increase [3] -2.43% | viability [4] 96.1% | viability [5] 99.5% | inhibition [6] -0.155% | RAM network inhibition [7] -0.21%

CCOC(=O)C1CCN(S(=O)(=O)c2ccc(OCC)cc2)CC1
inactive: growth inhibition [1] -6.07% | growth inhibition [2] -13.5% | viability increase [3] -2.24% | viability [4] 92% | viability [5] 94.4% | inhibition [6] 0.575% | RAM network inhibition [7] 6.62%

CCC(C)NC(=O)c1ccccc1NC(=O)CN1C(=O)c2ccccc2S1(=O)=O (stereo not drawn)
inactive: growth inhibition [1] -17.3% | growth inhibition [2] -18.6% | viability increase [3] 0.23% | viability [4] 105% | viability [5] 95.2% | inhibition [6] 1.33% | RAM network inhibition [7] 5.02%

COc1ccc(Cl)cc1NC(=O)CSc1nnc(Cn2c(=O)sc3ccccc32)n1C
inactive: growth inhibition [1] -8.82% | growth inhibition [2] -14.1% | viability increase [3] -2.64% | viability [4] 96.6% | viability [5] 95.6% | inhibition [6] 4.87% | RAM network inhibition [7] 7.45%

Cc1ccc(-c2nc(CS(=O)CC(=O)NC3CCCC3)c(C)o2)cc1 (stereo not drawn)
inactive: growth inhibition [1] 5.52% | growth inhibition [2] 2.53% | viability increase [3] -4.16% | viability [4] 92.9% | viability [5] 91.4% | inhibition [6] 1.08% | RAM network inhibition [7] 5.29%

Cc1nc(CNS(=O)(=O)c2ccc3ccccc3c2)cs1
inactive: growth inhibition [1] -0.84% | growth inhibition [2] 3.39% | viability increase [3] -1.37% | viability [4] 97.8% | viability [5] 87.9% | inhibition [6] 2.13% | RAM network inhibition [7] 0%

CCOc1ccc(S(=O)(=O)N2CCN(S(=O)(=O)c3ccc(OCC)cc3)C(C)C2)cc1 (stereo not drawn)
inactive: growth inhibition [1] -7.32% | growth inhibition [2] 1.25% | viability increase [3] -5.22% | viability [4] 93% | viability [5] 93.7% | inhibition [6] 1.27% | RAM network inhibition [7] 6.32%

COc1ccccc1-c1c(C)nn2c(C)cc(C)nc12
inactive: growth inhibition [1] -5.75% | growth inhibition [2] -1.54% | viability increase [3] -1.88% | viability [4] 97.5% | viability [5] 97.3% | inhibition [6] 0.895% | RAM network inhibition [7] 1.79%

O=C(O)CCc1ccc(-c2cccs2)n1-c1ccc(C(=O)O)cc1
inactive: growth inhibition [1] -3.21% | growth inhibition [2] 3.42% | viability increase [3] -0.51% | viability [4] 98.7% | viability [5] 93.5% | inhibition [6] 2.39% | RAM network inhibition [7] -0.68%

CCOc1ccccc1NC(=O)C1CCN(S(=O)(=O)c2ccc(OC)c(OC)c2)CC1
inactive: growth inhibition [1] -4.97% | growth inhibition [2] -2.79% | viability increase [3] -2.46% | viability [4] 95% | viability [5] 98.1% | inhibition [6] 0.085% | RAM network inhibition [7] 0.83%

Cc1ccc2nc(NC(=O)CCNS(=O)(=O)c3cccs3)sc2c1
inactive: growth inhibition [1] -5.57% | growth inhibition [2] -7.59% | viability increase [3] 3.2% | viability [4] 87% | viability [5] 71.7% | inhibition [6] 0.45% | RAM network inhibition [7] 3.7%

CN(C)c1nc2c(c(=O)[nH]c(=O)n2C)n1Cc1ccc(F)cc1
inactive: growth inhibition [1] -2.72% | growth inhibition [2] 6.59% | viability increase [3] -0.31% | viability [4] 107% | viability [5] 100% | inhibition [6] 1.74% | RAM network inhibition [7] 2.1%

O=C(NC1CCCCCCC1)c1cnccn1
inactive: growth inhibition [1] 0.775% | growth inhibition [2] 10.4% | viability increase [3] -0.43% | viability [4] 103% | viability [5] 93.7% | inhibition [6] 1.72% | RAM network inhibition [7] 1.71%

COc1ccc(Cl)cc1N(CC(=O)N1CCC(C)CC1)S(C)(=O)=O
inactive: growth inhibition [1] 5.7% | growth inhibition [2] 0.85% | viability increase [3] -1.75% | viability [4] 96.6% | viability [5] 92.7% | inhibition [6] 0.155% | RAM network inhibition [7] 1.72%

CCOC(=O)c1c(NC(=O)c2cc(C3CC3)on2)sc2c1CCCC2
inactive: growth inhibition [1] -9.14% | growth inhibition [2] 0.505% | viability increase [3] -1.3% | viability [4] 102% | viability [5] 97.5% | inhibition [6] 1.49% | RAM network inhibition [7] 8.09%

O=C(NCCCN1CCOCC1)c1cc(-c2ccc3c(c2)OCO3)nc2ccccc12
inactive: growth inhibition [1] -19.7% | growth inhibition [2] -7.51% | viability increase [3] -3.78% | viability [4] 92.8% | viability [5] 89.3% | inhibition [6] 1.26% | RAM network inhibition [7] 7.64%

CCOC(=O)N1CCC(NC(=O)c2ccc(CS(=O)(=O)c3ccc(OC)cc3)o2)CC1
inactive: growth inhibition [1] 5.7% | growth inhibition [2] -8.08% | viability increase [3] -2.5% | viability [4] 104% | viability [5] 94.1% | inhibition [6] 1.96% | RAM network inhibition [7] 1.82%

CCn1c(C(C)NC(=O)Cc2ccccc2)nc2ccccc21 (stereo not drawn)
inactive: growth inhibition [1] -12.2% | growth inhibition [2] -17.6% | viability increase [3] -1.21% | viability [4] 99.6% | viability [5] 96% | inhibition [6] 1.83% | RAM network inhibition [7] 4.91%

O=C1C2C3C=CC(CO)(O3)C2C(=O)N1c1ccccc1-c1ccccc1 (stereo not drawn)
inactive: viability increase [3] -4.39% | viability [4] 93.7% | viability [5] 92% | inhibition [6] 0.13% | RAM network inhibition [7] -1.89%
active: growth inhibition [1] 97.3% | growth inhibition [2] 100%

COc1cc(NC(=O)CN2CC(c3ccccc3)CC2=O)cc(OC)c1 (stereo not drawn)
inactive: growth inhibition [1] -20.8% | growth inhibition [2] -10.4% | viability increase [3] 0.18% | viability [4] 100% | viability [5] 99.4% | inhibition [6] 1.27% | RAM network inhibition [7] 1.83%

CCC1CCCCN1C(=O)CSc1nnc(-c2cccc(Cl)c2)o1 (stereo not drawn)
active: growth inhibition [2] 46.1%
inactive: growth inhibition [1] 8.15% | viability increase [3] -3.24% | viability [4] 86.8% | viability [5] 91.5% | inhibition [6] 1.4% | RAM network inhibition [7] 1.06%
